Measured values published in ChEMBL document CHEMBL3784976 (J Med Chem, 2016).
The source made the active and inactive calls. The rule behind the calls is not given here.

Key:
[1] = Clearance in rat at 0.5 mg/kg, iv as single dose; assay type: ADME, organism-based; settings: in vivo
[2] = target: Sodium-dependent noradrenaline transporter (Homo sapiens) (UniProt P23975); assay: Displacement of [3H]nisoxetine from human recombinant norepinephrine transporter expressed in CHO cells assessed as remaining radioligand binding at 10 uM after 120 mins by scintillation counting method relative to control; assay type: cell-based
[3] = Apparent intrinsic clearance in human liver microsomes; assay type: ADME; settings: read-out: CLH(app)
[4] = target: Transient receptor potential cation channel subfamily V member 1 (Homo sapiens, UniProt Q8NER1); assay: Antagonist activity at human TRPV1 expressed in CHO cells assessed as inhibition of capsaicin-induced Ca2+ influx up to 10 uM preincubated for 2.5 mins followed by capsaicin addition measured for 1 min by luminescence assay; assay type: cell-based
[5] = AUC (infinity) in rat at 30 mg/kg, po; assay type: ADME, organism-based; parameters: dose 30 mg/kg, time infinity, route oral; settings: in vivo
Summary of the method: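 Rat oral PK at 30 mg/kg (10 mg/kg for one analogue) in 1% Tween 80/2% HPMC/97% water with methanesulfonic acid, pH 2.2.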

[6] = target: C-C chemokine receptor type 2 (Homo sapiens) (UniProt P41597); assay: Displacement of [125I]MCP-1 from human recombinant CCR2 expressed in HEK293 cells assessed as remaining radioligand binding at 10 uM after 60 mins by scintillation counting method relative to control; assay type: cell-based
[7] = test system: Rattus norvegicus; assay: Unbound clearance in rat at 0.5 mg/kg, iv as single dose; assay type: ADME, organism-based; settings: in vivo
Summary of the method: (§1)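 Single intravenous dose of 0.5 mg/kg given to rats, formulated in 100% DMSO.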

[8] = Fraction unbound in rat plasma; assay type: ADME, cell-free
[9] = Half life in rat at 0.5 mg/kg, iv administered as single dose; assay type: ADME, organism-based; settings: in vivo; summary of the method: as §1
[10] = target: Alpha-1A adrenergic receptor (Homo sapiens) (UniProt P35348); assay: Displacement of [3H]prazosin from human recombinant adrenergic alpha1A expressed in CHO cells assessed as remaining radioligand binding at 10 uM after 60 mins by scintillation counting method relative to control; assay type: cell-based
[11] = test system: MDR1 (human); assay: Efflux ratio of apparent permeability from basolateral to apical side over apical to basolateral side in MDCK cells expressing human MDR1 after 120 mins by LC-MS/MS analysis; assay type: ADME, cell-based, Canis lupus familiaris; settings: dog
Summary of the method: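 Efflux ratio taken as Papp B→A / Papp A→B, measured in MDR1-transfected MDCK cells against MDCK vector-control cells.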

[12] = test system: Plasma; assay: Unbound plasma concentration in Harlan Sprague-Dawley rat model of AITC-induced flinching at 3 mg/kg, po at 1 hr; assay type: ADME, organism-based; settings: in vivo
Summary of the method: (§2)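 Rats were given vehicle (2% HPMC/1% Tween-80) or compound orally at 1, 3, 10 or 30 mg/kg. After 1 h, 0.1% AITC was injected into one left ventral hind paw, and nocifensive flinching was recorded over the first minute. Unbound plasma concentration was measured at 1 h, n = 8 per dose. In vivo IC50/IC90 came from the exposure–response relationship across individual animals.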

[13] = Half life in rat at 30 mg/kg, po; assay type: ADME, organism-based; settings: in vivo
Summary of the method: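 Rats dosed orally at 30 mg/kg, or 10 mg/kg for one analogue, in 1% Tween 80/2% HPMC/97% water with methanesulfonic acid, pH 2.2.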

[14] = target: Beta-1 adrenergic receptor (Homo sapiens) (UniProt P08588); assay: Displacement of (-)-[3H]CGP-12177 from human recombinant adrenergic beta1 receptor expressed in HEK293 cells assessed as remaining radioligand binding at 10 uM after 60 mins by scintillation counting method relative to control; assay type: cell-based
[15] = target: Transient receptor potential cation channel subfamily V member 4 (Homo sapiens) (UniProt Q9HBA0); assay: Antagonist activity at human TRPV4 expressed in tetracycline-inducible T-REx expression system transfected CHO cells assessed as inhibition of 4alpha-PDD-induced Ca2+ influx up to 10 uM preincubated for 2.5 mins followed by 4alpha-PDD addition measured for 1 min by luminescence assay; assay type: cell-based
[16] = target: Adenosine receptor A3 (Homo sapiens) (UniProt P0DMS8); assay: Displacement of [125I]AB-MECA from human recombinant adenosine A3 receptor expressed in HEK293 cells assessed as remaining radioligand binding at 10 uM after 120 mins by scintillation counting method relative to control; assay type: cell-based
[17] = target: Transient receptor potential cation channel subfamily A member 1 (Homo sapiens, UniProt O75762); assay: Agonist activity at human TRPA1 expressed in tetracycline-inducible T-REx expression system transfected CHO cells by 45Ca2+ uptake assay; assay type: cell-based
[18] = target: Histamine H2 receptor (Homo sapiens) (UniProt P25021); assay: Displacement of [125I]APT from human recombinant histamine H2 receptor expressed in CHO cells assessed as remaining radioligand binding at 10 uM after 120 mins by scintillation counting method relative to control; assay type: cell-based
[19] = organism: Rattus norvegicus; assay: Displacement of [35S]TBPS from GABA gated chloride channel in rat cerebral cortex assessed as remaining radioligand binding at 10 uM after 120 mins by scintillation counting method relative to control; assay type: tissue-based
[20] = target: Somatostatin receptor type 4 (Homo sapiens) (UniProt P31391); assay: Displacement of [125I]Tyr11-somatostatin-14 from human recombinant SST4 receptor expressed in CHO cells assessed as remaining radioligand binding at 10 uM after 120 mins by scintillation counting method relative to control; assay type: cell-based
[21] = target: 5-hydroxytryptamine receptor 5A (Homo sapiens) (UniProt P47898); assay: Displacement of [3H]LSD from human recombinant 5HT5A receptor expressed in HEK293 cells assessed as remaining radioligand binding at 10 uM after 120 mins by scintillation counting method relative to control; assay type: cell-based
[22] = Apparent intrinsic clearance in rat liver microsomes; assay type: ADME; settings: read-out: CLH(app)
[23] = target: 5-hydroxytryptamine receptor 1B (Rattus norvegicus) (UniProt P28564); assay: Displacement of [125I]CYP from 5HT1B receptor in rat cerebral cortex assessed as remaining radioligand binding at 10 uM after 120 mins by scintillation counting method relative to control; assay type: tissue-based
[24] = test system: Rattus norvegicus; assay: In vivo inhibition of TRPA1 in Harlan Sprague-Dawley rat model of AITC-induced flinching assessed as unbound plasma concentration based IC90; assay type: functional; summary of the method: as §2
[25] = test system: Plasma; assay: Unbound plasma concentration in Harlan Sprague-Dawley rat model of AITC-induced flinching at 1 mg/kg, po at 1 hr; assay type: ADME, organism-based; settings: in vivo; summary of the method: as §2
[26] = target: 5-hydroxytryptamine receptor 4 (Homo sapiens) (UniProt Q13639); assay: Displacement of [3H]GR-113808 from human recombinant 5HT4E receptor expressed in CHO cells assessed as remaining radioligand binding at 10 uM after 60 mins by scintillation counting method relative to control; assay type: cell-based
[27] = organism: Rattus norvegicus; assay: Displacement of [3H]nitrendipine from L-type calcium channel dihydropyridine binding site in rat cerebral cortex assessed as remaining radioligand binding at 10 uM after 90 mins by scintillation counting method relative to control; assay type: tissue-based
[28] = target: Transient receptor potential cation channel subfamily V member 1 (Rattus norvegicus) (UniProt O35433); assay: Antagonist activity at rat TRPV1 assessed as inhibition of capsaicin-induced Ca2+ influx up to 10 uM preincubated for 2.5 mins followed by capsaicin addition measured for 1 min by luminescence assay
[29] = test system: Plasma; assay: Unbound plasma concentration in Harlan Sprague-Dawley rat model of AITC-induced flinching at 10 mg/kg, po at 1 hr; assay type: ADME, organism-based; settings: in vivo; summary of the method: as §2

Sequence of Alpha-1A adrenergic receptor (Homo sapiens) (P35348 whole entry): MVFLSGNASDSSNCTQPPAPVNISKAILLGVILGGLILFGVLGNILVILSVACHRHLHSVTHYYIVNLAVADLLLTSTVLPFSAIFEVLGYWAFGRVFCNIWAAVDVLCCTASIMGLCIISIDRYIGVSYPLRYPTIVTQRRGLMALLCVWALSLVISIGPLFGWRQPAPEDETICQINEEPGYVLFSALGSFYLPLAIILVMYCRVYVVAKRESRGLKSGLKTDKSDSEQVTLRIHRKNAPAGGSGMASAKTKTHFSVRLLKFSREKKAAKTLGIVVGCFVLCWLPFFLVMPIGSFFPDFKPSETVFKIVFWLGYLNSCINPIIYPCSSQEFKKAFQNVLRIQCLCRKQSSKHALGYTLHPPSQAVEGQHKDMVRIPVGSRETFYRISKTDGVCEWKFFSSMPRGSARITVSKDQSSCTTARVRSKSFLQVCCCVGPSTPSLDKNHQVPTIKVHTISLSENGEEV
Sequence of Transient receptor potential cation channel subfamily A member 1 (O75762 whole entry): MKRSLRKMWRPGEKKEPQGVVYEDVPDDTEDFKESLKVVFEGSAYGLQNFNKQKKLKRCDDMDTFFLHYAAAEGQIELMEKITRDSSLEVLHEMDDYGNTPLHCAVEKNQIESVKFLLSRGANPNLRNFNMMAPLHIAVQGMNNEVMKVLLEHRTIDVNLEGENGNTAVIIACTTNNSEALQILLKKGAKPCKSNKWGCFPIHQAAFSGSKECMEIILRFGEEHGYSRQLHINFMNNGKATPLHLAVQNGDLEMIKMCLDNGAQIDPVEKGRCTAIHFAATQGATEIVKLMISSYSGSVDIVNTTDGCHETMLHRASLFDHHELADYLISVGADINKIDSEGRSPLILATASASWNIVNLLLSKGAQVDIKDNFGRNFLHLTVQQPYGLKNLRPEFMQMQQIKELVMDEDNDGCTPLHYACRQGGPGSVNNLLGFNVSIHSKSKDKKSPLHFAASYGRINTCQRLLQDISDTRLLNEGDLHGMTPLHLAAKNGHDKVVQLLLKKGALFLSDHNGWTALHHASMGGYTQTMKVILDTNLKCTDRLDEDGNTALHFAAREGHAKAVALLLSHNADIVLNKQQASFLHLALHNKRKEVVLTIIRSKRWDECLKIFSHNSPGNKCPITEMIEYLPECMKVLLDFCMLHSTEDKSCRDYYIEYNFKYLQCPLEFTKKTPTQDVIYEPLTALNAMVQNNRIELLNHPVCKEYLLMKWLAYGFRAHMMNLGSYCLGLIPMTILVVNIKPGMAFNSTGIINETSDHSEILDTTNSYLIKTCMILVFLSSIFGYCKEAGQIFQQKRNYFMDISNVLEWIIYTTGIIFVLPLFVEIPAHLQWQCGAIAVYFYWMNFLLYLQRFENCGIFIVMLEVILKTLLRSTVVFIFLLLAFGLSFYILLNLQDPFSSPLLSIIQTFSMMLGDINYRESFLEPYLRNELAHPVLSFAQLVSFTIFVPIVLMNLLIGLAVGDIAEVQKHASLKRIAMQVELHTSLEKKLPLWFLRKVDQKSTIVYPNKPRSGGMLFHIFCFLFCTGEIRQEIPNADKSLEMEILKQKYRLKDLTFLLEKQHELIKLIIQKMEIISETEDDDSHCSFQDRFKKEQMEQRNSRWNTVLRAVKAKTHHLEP
Sequence of Somatostatin receptor type 4 (Homo sapiens) (P31391 whole entry): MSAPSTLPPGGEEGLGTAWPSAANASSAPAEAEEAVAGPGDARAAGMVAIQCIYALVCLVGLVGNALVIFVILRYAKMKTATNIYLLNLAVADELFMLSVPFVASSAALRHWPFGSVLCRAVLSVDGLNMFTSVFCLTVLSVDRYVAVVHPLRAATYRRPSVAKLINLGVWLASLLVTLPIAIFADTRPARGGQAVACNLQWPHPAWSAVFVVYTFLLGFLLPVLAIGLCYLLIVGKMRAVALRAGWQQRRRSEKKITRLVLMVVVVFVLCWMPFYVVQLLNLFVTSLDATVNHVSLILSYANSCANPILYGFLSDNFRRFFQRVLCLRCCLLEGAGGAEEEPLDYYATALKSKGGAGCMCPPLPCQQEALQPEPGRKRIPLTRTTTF
Sequence of Transient receptor potential cation channel subfamily V member 1 (Q8NER1 whole entry): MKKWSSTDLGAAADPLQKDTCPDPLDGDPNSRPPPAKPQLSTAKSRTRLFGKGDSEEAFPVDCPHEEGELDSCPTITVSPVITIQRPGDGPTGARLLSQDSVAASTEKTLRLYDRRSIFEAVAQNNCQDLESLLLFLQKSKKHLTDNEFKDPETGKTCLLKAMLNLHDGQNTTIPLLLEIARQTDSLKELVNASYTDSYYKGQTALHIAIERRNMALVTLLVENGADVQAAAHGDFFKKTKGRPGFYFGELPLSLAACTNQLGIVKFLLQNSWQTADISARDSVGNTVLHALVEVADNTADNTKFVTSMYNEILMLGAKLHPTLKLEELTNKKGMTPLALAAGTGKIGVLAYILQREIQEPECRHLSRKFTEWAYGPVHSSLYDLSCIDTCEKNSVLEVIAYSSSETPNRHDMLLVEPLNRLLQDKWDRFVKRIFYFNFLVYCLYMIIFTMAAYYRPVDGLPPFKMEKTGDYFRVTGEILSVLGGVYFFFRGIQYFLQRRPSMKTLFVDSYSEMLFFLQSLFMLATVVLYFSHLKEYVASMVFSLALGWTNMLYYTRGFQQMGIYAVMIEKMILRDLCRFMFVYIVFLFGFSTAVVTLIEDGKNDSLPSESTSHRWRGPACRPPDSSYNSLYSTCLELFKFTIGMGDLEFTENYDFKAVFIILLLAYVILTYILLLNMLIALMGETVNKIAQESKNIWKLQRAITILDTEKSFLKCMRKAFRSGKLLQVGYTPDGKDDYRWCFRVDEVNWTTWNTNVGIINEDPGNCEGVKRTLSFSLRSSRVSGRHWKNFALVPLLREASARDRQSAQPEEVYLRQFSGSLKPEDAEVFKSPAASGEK
Sequence of Sodium-dependent noradrenaline transporter (Homo sapiens) (P23975 whole entry): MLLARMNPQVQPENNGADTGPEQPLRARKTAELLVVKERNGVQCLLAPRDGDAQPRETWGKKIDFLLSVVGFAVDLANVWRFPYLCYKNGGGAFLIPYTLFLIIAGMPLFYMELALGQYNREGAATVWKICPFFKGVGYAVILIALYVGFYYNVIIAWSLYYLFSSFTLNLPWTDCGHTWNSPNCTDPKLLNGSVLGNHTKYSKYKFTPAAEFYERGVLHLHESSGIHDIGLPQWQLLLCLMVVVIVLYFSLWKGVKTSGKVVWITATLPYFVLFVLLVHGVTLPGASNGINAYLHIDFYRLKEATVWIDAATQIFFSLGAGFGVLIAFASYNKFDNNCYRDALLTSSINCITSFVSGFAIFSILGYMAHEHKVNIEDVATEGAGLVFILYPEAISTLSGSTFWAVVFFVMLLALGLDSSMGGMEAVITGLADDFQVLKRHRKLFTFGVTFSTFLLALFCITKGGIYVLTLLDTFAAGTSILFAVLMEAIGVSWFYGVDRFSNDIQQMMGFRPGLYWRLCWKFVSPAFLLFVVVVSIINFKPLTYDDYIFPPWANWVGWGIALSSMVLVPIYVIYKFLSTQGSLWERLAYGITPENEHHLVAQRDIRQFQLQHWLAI
Sequence of 5-hydroxytryptamine receptor 4 (Homo sapiens) (Q13639 whole entry): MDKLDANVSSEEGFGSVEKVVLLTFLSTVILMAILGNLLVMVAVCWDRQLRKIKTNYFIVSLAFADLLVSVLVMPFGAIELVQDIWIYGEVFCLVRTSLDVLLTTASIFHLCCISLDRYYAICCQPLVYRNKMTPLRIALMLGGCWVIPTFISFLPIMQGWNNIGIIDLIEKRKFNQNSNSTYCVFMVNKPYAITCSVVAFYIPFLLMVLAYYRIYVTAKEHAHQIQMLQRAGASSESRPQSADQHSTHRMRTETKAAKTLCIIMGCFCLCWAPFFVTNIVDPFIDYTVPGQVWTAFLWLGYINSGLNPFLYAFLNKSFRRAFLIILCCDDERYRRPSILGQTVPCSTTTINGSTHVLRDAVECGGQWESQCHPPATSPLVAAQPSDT
Sequence of Adenosine receptor A3 (Homo sapiens) (P0DMS8 whole entry): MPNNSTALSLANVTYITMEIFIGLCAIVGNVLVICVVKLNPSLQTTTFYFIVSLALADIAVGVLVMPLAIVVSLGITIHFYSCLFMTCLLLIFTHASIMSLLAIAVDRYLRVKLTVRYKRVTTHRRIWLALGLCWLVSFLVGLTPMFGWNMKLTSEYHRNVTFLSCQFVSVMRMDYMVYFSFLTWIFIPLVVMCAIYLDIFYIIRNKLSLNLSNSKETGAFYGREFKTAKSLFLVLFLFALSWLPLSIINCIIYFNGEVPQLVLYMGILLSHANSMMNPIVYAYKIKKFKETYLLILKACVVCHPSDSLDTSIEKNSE
Sequence of 5-hydroxytryptamine receptor 5A (Homo sapiens) (P47898 whole entry): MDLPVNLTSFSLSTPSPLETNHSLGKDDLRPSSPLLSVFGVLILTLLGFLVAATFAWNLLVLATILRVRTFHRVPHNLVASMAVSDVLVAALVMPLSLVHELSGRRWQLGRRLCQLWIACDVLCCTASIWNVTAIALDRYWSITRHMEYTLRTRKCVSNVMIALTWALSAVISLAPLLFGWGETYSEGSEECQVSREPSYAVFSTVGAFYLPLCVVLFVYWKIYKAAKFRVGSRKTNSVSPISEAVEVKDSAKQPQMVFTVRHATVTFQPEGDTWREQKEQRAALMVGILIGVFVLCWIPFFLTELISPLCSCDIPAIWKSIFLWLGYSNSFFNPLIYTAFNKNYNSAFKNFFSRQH
Sequence of C-C chemokine receptor type 2 (Homo sapiens) (P41597 whole entry, looked up): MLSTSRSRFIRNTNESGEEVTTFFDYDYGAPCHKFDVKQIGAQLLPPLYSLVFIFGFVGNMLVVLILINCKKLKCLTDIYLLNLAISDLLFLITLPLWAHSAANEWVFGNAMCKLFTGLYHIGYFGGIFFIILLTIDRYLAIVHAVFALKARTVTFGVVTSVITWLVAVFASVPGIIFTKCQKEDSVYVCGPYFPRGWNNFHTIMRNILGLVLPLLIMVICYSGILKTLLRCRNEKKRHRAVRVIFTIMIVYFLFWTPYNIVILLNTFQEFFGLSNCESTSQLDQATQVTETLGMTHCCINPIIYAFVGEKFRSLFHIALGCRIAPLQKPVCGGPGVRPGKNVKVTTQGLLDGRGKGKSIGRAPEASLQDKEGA

`Cn1cnc2ncn(Cc3nc(CCc4ccc(Cl)cc4)no3)c(=O)c21` gave a clearance [1] of 41.7 mL/min/kg, an Activity [2] greater than 77% and a microsomal CLint [3] of less than 14 µL/min/mg. For the same molecule, the inhibition [4] was “inactive”, the AUC(0-inf) [5] was 19.8 µM·h and the Activity [6] was greater than 77%. The CL free [7] was 150 mL/min/kg, the fraction unbound [8] was 0.289 and the half-life [9] was 0.6 h. The Activity [10] was greater than 77%, the efflux ratio at 2 h [11] was 1.3 and the “Cp(f)” value [12] was 190 nM. For the same molecule, the half-life [13] was 2.8 h, the Activity [14] was greater than 77% and the inhibition [15] was “inactive”. The Activity [16] was greater than 77%, the EC50 [17] was greater than 40 µM and the Activity [18] was greater than 77%. The Activity [19] was greater than 77%, the Activity [20] was greater than 77% and the Activity [21] was greater than 77%. The microsomal CLint [22] was 41 µL/min/mg, the Activity [23] was greater than 77% and the IC90 [24] was 1.7 µM. For the same molecule, the “Cp(f)” value [25] was 51 nM, the Activity [26] was greater than 77% and the Activity [27] was greater than 77%. For the same molecule, the inhibition [28] was “inactive” and the “Cp(f)” value [29] was 580 nM.
